Results as given in ChEMBL document CHEMBL4145676, “Mathematical and Structural Characterization of Strong Nonadditive Structure-Activity Relationship Caused by Protein Conformational Changes” (J Med Chem, 2018).

Experiment: Inhibition of GST tagged PDE2 (unknown origin) assessed as reduction in FAM-cAMP hydrolysis pre-incubated for 5 mins before FAM-cAMP addition and measured after 30 mins by IMAP assay
Parameters: species or system Homo sapiens
Summary of the method: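 Compound added from 1 mM DMSO stock, 5 min at rt. FAM-cAMP then added at 200 nM final, 30 min at rt. Stopped with IMAP Tb binding reagent, 1 h at rt. Plate reader read-out gives pIC50, run in quadruplicate.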

Q: With `CNC(=O)c1ccc2nc(C)c3nnc(-c4cc(F)ccc4Cl)n3c2c1` as the compound, how does the pIC50 read?
A: 8.69

Q: Which pIC50 does the source give for `CNC(=O)c1ccc2nc(C)c3nnc(-c4cc(OC(C)(C)C)ccc4Cl)n3c2c1` here?
A: 9.16

Q: With `Cc1nc2ccc(C(=O)NC(C)(C)C)cc2n2c(-c3cc(F)ccc3Cl)nnc12` as the compound, how does the pIC50 read?
A: 9.3

Q: With `Cc1nc2ccc(C(=O)NCC(C)C)cc2n2c(-c3cc(OCC(C)C)ccc3Cl)nnc12` as the compound, how does the pIC50 read?
A: 9.29

Q: With `COc1ccc(Cl)c(-c2nnc3c(C)nc4ccc(C(=O)NC(C)C)cc4n23)c1` as the compound, how does the pIC50 read?
A: 8.96

Q: Which pIC50 does the source give for `Cc1nc2ccc(C(=O)NCC(C)C)cc2n2c(-c3cc(OC(C)(C)C)ccc3Cl)nnc12` here?
A: 8.88

Q: With `COc1ccc(Cl)c(-c2nnc3c(C)nc4ccc(C(=O)NC56CC7CC(CC(C7)C5)C6)cc4n23)c1` as the compound, how does the pIC50 read?
A: 9.49

Q: With `Cc1nc2ccc(C(=O)NC(C)(C)C)cc2n2c(-c3ccccc3Cl)nnc12` as the compound, how does the pIC50 read?
A: 9.47

Q: With `COc1ccc(Cl)c(-c2nnc3c(C)nc4ccc(C(=O)NC(C)(C)C)cc4n23)c1` as the compound, how does the pIC50 read?
A: 9

Q: Which pIC50 does the source give for `Cc1nc2ccc(C(=O)NC34CC5CC(CC(C5)C3)C4)cc2n2c(-c3cc(OC(C)(C)C)ccc3Cl)nnc12` here?
A: 7.58

Q: Which pIC50 does the source give for `Cc1nc2ccc(C(=O)NC(C)(C)C)cc2n2c(-c3cc(OC(C)C)ccc3Cl)nnc12` here?
A: 8.3

Q: For `CNC(=O)c1ccc2nc(C)c3nnc(-c4ccccc4Cl)n3c2c1`, which pIC50 is on record?
A: 8.55

Q: With `Cc1nc2ccc(C(=O)NC34CC5CC(CC(C5)C3)C4)cc2n2c(-c3cc(F)ccc3Cl)nnc12` as the compound, how does the pIC50 read?
A: 9.58

Q: With `Cc1nc2ccc(C(=O)NC(C)C)cc2n2c(-c3cc(F)ccc3Cl)nnc12` as the compound, how does the pIC50 read?
A: 9.17

Q: With `CNC(=O)c1ccc2nc(C)c3nnc(-c4cc(OC(C)C)ccc4Cl)n3c2c1` as the compound, how does the pIC50 read?
A: 9.16

Q: Which pIC50 does the source give for `Cc1nc2ccc(C(=O)NC34CC5CC(CC(C5)C3)C4)cc2n2c(-c3cc(OC(C)C)ccc3Cl)nnc12` here?
A: 7.94

Q: For `CNC(=O)c1ccc2nc(C)c3nnc(-c4cc(OCC(C)C)ccc4Cl)n3c2c1`, which pIC50 is on record?
A: 9.61

Q: For `Cc1nc2ccc(C(=O)NCC(C)C)cc2n2c(-c3cc(OC(C)C)ccc3Cl)nnc12`, which pIC50 is on record?
A: 8.93

Q: With `Cc1nc2ccc(C(=O)NC34CC5CC(CC(C5)C3)C4)cc2n2c(-c3ccccc3Cl)nnc12` as the compound, how does the pIC50 read?
A: 9.77

Q: With `Cc1nc2ccc(C(=O)NC(C)C)cc2n2c(-c3cc(OC(C)(C)C)ccc3Cl)nnc12` as the compound, how does the pIC50 read?
A: 9.1

Q: For `Cc1nc2ccc(C(=O)NCC(C)C)cc2n2c(-c3ccccc3Cl)nnc12`, which pIC50 is on record?
A: 9.52

Q: For `Cc1nc2ccc(C(=O)NC(C)(C)C)cc2n2c(-c3cc(OCC(C)C)ccc3Cl)nnc12`, which pIC50 is on record?
A: 8.75

Q: With `Cc1nc2ccc(C(=O)NCC(C)C)cc2n2c(-c3cc(F)ccc3Cl)nnc12` as the compound, how does the pIC50 read?
A: 9.37

Q: For `Cc1nc2ccc(C(=O)NC(C)C)cc2n2c(-c3ccccc3Cl)nnc12`, which pIC50 is on record?
A: 9.57

Q: With `Cc1nc2ccc(C(=O)NC(C)C)cc2n2c(-c3cc(OC(C)C)ccc3Cl)nnc12` as the compound, how does the pIC50 read?
A: 8.99

Q: For `Cc1nc2ccc(C(=O)NC34CC5CC(CC(C5)C3)C4)cc2n2c(-c3cc(OCC(C)C)ccc3Cl)nnc12`, which pIC50 is on record?
A: 7.74

Q: Which pIC50 does the source give for `Cc1nc2ccc(C(=O)NC(C)C)cc2n2c(-c3cc(OCC(C)C)ccc3Cl)nnc12` here?
A: 9.46

Q: With `COc1ccc(Cl)c(-c2nnc3c(C)nc4ccc(C(=O)NCC(C)C)cc4n23)c1` as the compound, how does the pIC50 read?
A: 9.42

Q: Which pIC50 does the source give for `CNC(=O)c1ccc2nc(C)c3nnc(-c4cc(OC)ccc4Cl)n3c2c1` here?
A: 8.74

Q: Which pIC50 does the source give for `Cc1nc2ccc(C(=O)NC(C)(C)C)cc2n2c(-c3cc(OC(C)(C)C)ccc3Cl)nnc12` here?
A: 8.35
